Measurements: ChEMBL document CHEMBL1255404, “Spread of OXA-48-encoding plasmid in Turkey and beyond” (2010)
Values after ≈ are worked out from the molar mass of the structure shown.

Columns and labels:
Type in all cases: functional
[1] = test system: Escherichia coli; assay: Antimicrobial activity against Escherichia coli isolate J53 harboring pA-1 containing beta-lactamase OXA-48 located within transposon Tn1999 by Etest method in presence of beta-lactamase inhibitor clavulanic acid
How it was run: (§1)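 β-Lactam MICs read with Etest strips. Strains are E. coli J53 recipient and J53 transconjugants carrying OXA-48-positive plasmids recovered from clinical enterobacterial isolates.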

[2] = test system: Klebsiella pneumoniae; assay: Antimicrobial activity against Klebsiella pneumoniae isolate KpB expressing OXA-48 and CTX-M-15 by Etest method in presence of beta-lactamase inhibitor clavulanic acid
How it was run: (§2)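 MICs of β-lactams read from Etest strips. The test organisms are carbapenem-resistant, OXA-48-positive clinical Enterobacteriaceae isolates recovered from Turkey, Lebanon, Egypt, France and Belgium.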

[3] = test system: Klebsiella pneumoniae; assay: Antimicrobial activity against Klebsiella pneumoniae isolate Kp3A expressing beta-lactamase OXA-48 by Etest method in presence of beta-lactamase inhibitor clavulanic acid; how it was run: as §2
[4] = test system: Escherichia coli; assay: Antimicrobial activity against Escherichia coli isolate J53 harboring p3A containing beta-lactamase OXA-48 located within transposon Tn1999 by Etest method in presence of beta-lactamase inhibitor clavulanic acid; how it was run: as §1
[5] = test system: Klebsiella pneumoniae; assay: Antimicrobial activity against Klebsiella pneumoniae isolate Kp4A expressing beta-lactamase OXA-48 and CTX-M-15 by Etest method in presence of beta-lactamase inhibitor clavulanic acid; how it was run: as §2
[6] = test system: Klebsiella pneumoniae; assay: Antimicrobial activity against Klebsiella pneumoniae isolate Kp5A expressing beta-lactamase OXA-48 and SHV-5 by Etest method in presence of beta-lactamase inhibitor clavulanic acid; how it was run: as §2
[7] = test system: Escherichia coli; assay: Antimicrobial activity against Escherichia coli isolate J53 harboring p4A containing beta-lactamase OXA-48 located within transposon Tn1999 by Etest method in presence of beta-lactamase inhibitor clavulanic acid; how it was run: as §1
[8] = test system: Escherichia coli; assay: Antimicrobial activity against Escherichia coli isolate J53 harboring p5A containing beta-lactamase OXA-48 located within transposon Tn1999 by Etest method in presence of beta-lactamase inhibitor clavulanic acid; how it was run: as §1
[9] = test system: Escherichia coli; assay: Antimicrobial activity against Escherichia coli isolate J53 harboring p6A containing beta-lactamase OXA-48 located within transposon Tn1999 by Etest method in presence of beta-lactamase inhibitor clavulanic acid; how it was run: as §1
[10] = test system: Escherichia coli; assay: Antimicrobial activity against Escherichia coli isolate J53 harboring p7A containing beta-lactamase OXA-48 located within transposon Tn1999 by Etest method in presence of beta-lactamase inhibitor clavulanic acid; how it was run: as §1
[11] = test system: Klebsiella pneumoniae; assay: Antimicrobial activity against Klebsiella pneumoniae isolate KpI-1 expressing beta-lactamase OXA-48 and CTX-M-15 by Etest method in presence of beta-lactamase inhibitor clavulanic acid; how it was run: as §2
[12] = test system: Klebsiella pneumoniae; assay: Antimicrobial activity against Klebsiella pneumoniae isolate KpI-2 expressing beta-lactamase OXA-48 and CTX-M-15 by Etest method in presence of beta-lactamase inhibitor clavulanic acid; how it was run: as §2
[13] = test system: Escherichia coli; assay: Antimicrobial activity against Escherichia coli isolate J53 harboring pI-1 containing beta-lactamase OXA-48 located within transposon Tn1999.2 by Etest method in presence of beta-lactamase inhibitor clavulanic acid; how it was run: as §1
[14] = test system: Escherichia coli; assay: Antimicrobial activity against Escherichia coli isolate J53 harboring pI-2 containing beta-lactamase OXA-48 located within transposon Tn1999.2 by Etest method in presence of beta-lactamase inhibitor clavulanic acid; how it was run: as §1
[15] = test system: Escherichia coli; assay: Antimicrobial activity against Escherichia coli isolate J53 harboring pBEL containing beta-lactamase OXA-48 located within transposon Tn1999.2 by Etest method in presence of beta-lactamase inhibitor clavulanic acid; how it was run: as §1
[16] = test system: Klebsiella pneumoniae; assay: Antimicrobial activity against Klebsiella pneumoniae isolate KpL expressing beta-lactamase OXA-48 by Etest method in presence of beta-lactamase inhibitor clavulanic acid; how it was run: as §2
[17] = test system: Escherichia coli; assay: Antimicrobial activity against Escherichia coli isolate TOP10 harboring pPR containing beta-lactamase and TEM-101 by Etest method in presence of beta-lactamase inhibitor clavulanic acid
How it was run: (§3)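 β-Lactam MICs read with Etest strips. Strains are E. coli TOP10 host and TOP10 transformants made with plasmid DNA extract when conjugation failed. Transformants were selected on LB agar with ticarcillin 50 μg/ml.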

[18] = test system: Enterobacter cloacae; assay: Antimicrobial activity against Enterobacter cloacae isolate 1 expressing beta-lactamase OXA-48 and SHV-5 by Etest method in presence of beta-lactamase inhibitor clavulanic acid; how it was run: as §2
[19] = test system: Citrobacter freundii; assay: Antimicrobial activity against Citrobacter freundii isolate expressing beta-lactamase OXA-48 by Etest method in presence of beta-lactamase inhibitor clavulanic acid; how it was run: as §2
[20] = test system: Klebsiella pneumoniae; assay: Antimicrobial activity against Klebsiella pneumoniae isolate KpB expressing OXA-48 and CTX-M-15 by Etest method
[21] = test system: Escherichia coli; assay: Antimicrobial activity against Escherichia coli isolate J53 harboring pBb containing beta-lactamase OXA-48 located within transposon Tn1999.2 by Etest method; how it was run: as §1
[22] = test system: Escherichia coli; assay: Antimicrobial activity against Escherichia coli isolate J53 harboring p3A containing beta-lactamase OXA-48 located within transposon Tn1999 by Etest method; how it was run: as §1
[23] = test system: Klebsiella pneumoniae; assay: Antimicrobial activity against Klebsiella pneumoniae isolate Kp5A expressing beta-lactamase OXA-48 and SHV-5 by Etest method
[24] = test system: Klebsiella pneumoniae; assay: Antimicrobial activity against Klebsiella pneumoniae isolate Kp6A expressing beta-lactamase OXA-48 and TEM-150 by Etest method
[25] = test system: Escherichia coli; assay: Antimicrobial activity against Escherichia coli isolate J53 harboring p5A containing beta-lactamase OXA-48 located within transposon Tn1999 by Etest method; how it was run: as §1
[26] = test system: Klebsiella pneumoniae; assay: Antimicrobial activity against Klebsiella pneumoniae isolate KpI-1 expressing beta-lactamase OXA-48 and CTX-M-15 by Etest method
[27] = test system: Klebsiella pneumoniae; assay: Antimicrobial activity against Klebsiella pneumoniae isolate KpBIC expressing beta-lactamase OXA-48 by Etest method; how it was run: as §2
[28] = test system: Escherichia coli; assay: Antimicrobial activity against Escherichia coli isolate TOP10 harboring pBIC containing beta-lactamase OXA-48 located within transposon Tn1999.2 by Etest method; how it was run: as §3
[29] = test system: Escherichia coli; assay: Antimicrobial activity against Escherichia coli isolate J53 harboring pE containing beta-lactamase OXA-48 located within transposon Tn1999.2 by Etest method; how it was run: as §1
[30] = test system: Escherichia coli; assay: Antimicrobial activity against Escherichia coli isolate J53 harboring pBEL containing beta-lactamase OXA-48 located within transposon Tn1999.2 by Etest method; how it was run: as §1
[31] = test system: Providencia rettgeri; assay: Antimicrobial activity against Providencia rettgeri isolate expressing beta-lactamase OXA-48 and TEM-101 by Etest method
[32] = test system: Escherichia coli; assay: Antimicrobial activity against Escherichia coli isolate TOP10 harboring pPR containing beta-lactamase and TEM-101 by Etest method; how it was run: as §3
[33] = test system: Enterobacter cloacae; assay: Antimicrobial activity against Enterobacter cloacae isolate 1 expressing beta-lactamase OXA-48 and SHV-5 by Etest method
[34] = test system: Citrobacter freundii; assay: Antimicrobial activity against Citrobacter freundii isolate expressing beta-lactamase OXA-48 by Etest method
[35] = test system: Escherichia coli; assay: Antimicrobial activity against Escherichia coli isolate J53 harboring pCF containing beta-lactamase OXA-48 located within transposon Tn1999 by Etest method; how it was run: as §1
[36] = test system: Escherichia coli; assay: Antimicrobial activity against Escherichia coli isolate A expressing beta-lactamase OXA-48 and TEM-150 by Etest method
[37] = test system: Escherichia coli; assay: Antimicrobial activity against Escherichia coli isolate TOP10 by Etest method; how it was run: as §3

| Compound | MIC [1] [µg/mL] | MIC [2] [µg/mL] | MIC [3] [µg/mL] | MIC [4] [µg/mL] | MIC [5] [µg/mL] | MIC [6] [µg/mL] | MIC [7] [µg/mL] | MIC [8] [µg/mL] | MIC [9] [µg/mL] | MIC [10] [µg/mL] | MIC [11] [µg/mL] | MIC [12] [µg/mL] | MIC [13] [µg/mL] | MIC [14] [µg/mL] | MIC [15] [µg/mL] | MIC [16] [µg/mL] | MIC [17] [µg/mL] | MIC [18] [µg/mL] | MIC [19] [µg/mL] | MIC [20] [µg/mL] | also measured |
| --- | --- | --- | --- | --- | --- | --- | --- | --- | --- | --- | --- | --- | --- | --- | --- | --- | --- | --- | --- | --- | --- |
| CC1(C)S[C@@H]2[C@H](NC(=O)[C@H](N)c3ccc(O)cc3)C(=O)N2[C@H]1C(=O)O [AMOXICILLIN] | 128 | > 512 | > 512 | > 512 | > 512 | > 512 | > 512 | > 512 | > 512 | > 512 | > 512 | > 512 | > 512 | > 512 | > 256 | > 256 | > 256 | > 512 | > 512 | > 512 | MIC [21]: > 512 µg/mL; MIC [22]: > 512 µg/mL; MIC [23]: > 512 µg/mL; MIC [24]: > 512 µg/mL; MIC [25]: > 512 µg/mL; MIC [26]: > 512 µg/mL; MIC [27]: > 512 µg/mL; MIC [28]: > 512 µg/mL; MIC [29]: > 512 µg/mL; MIC [30]: > 256 µg/mL; MIC [31]: > 256 µg/mL; MIC [32]: > 256 µg/mL; MIC [33]: > 512 µg/mL; MIC [34]: > 512 µg/mL; MIC [35]: > 512 µg/mL; MIC [36]: > 256 µg/mL; MIC [37]: 4 µg/mL (≈ 10.9 µM) |
| CC1(C)S[C@@H]2[C@H](NC(=O)[C@H](C(=O)O)c3ccsc3)C(=O)N2[C@H]1C(=O)O [TICARCILLIN] | 128 | > 512 | > 512 | > 512 | > 512 | > 512 | > 512 | > 512 | > 512 | > 512 | > 512 | > 512 | > 512 | > 512 | > 256 | > 256 | > 256 | > 512 | > 512 | > 512 | MIC [21]: > 512 µg/mL; MIC [22]: > 512 µg/mL; MIC [23]: > 512 µg/mL; MIC [24]: > 512 µg/mL; MIC [25]: > 512 µg/mL; MIC [26]: > 512 µg/mL; MIC [27]: > 512 µg/mL; MIC [28]: > 512 µg/mL; MIC [29]: > 512 µg/mL; MIC [30]: > 256 µg/mL; MIC [31]: > 256 µg/mL; MIC [32]: > 256 µg/mL; MIC [33]: > 512 µg/mL; MIC [34]: > 512 µg/mL; MIC [35]: > 512 µg/mL; MIC [36]: > 256 µg/mL; MIC [37]: 4 µg/mL (≈ 10.4 µM) |
